APP transl inh: APP translation inhibition | 190,000 tested, 0.82% active | SH-SY5Y APP 5'UTR-luciferase reporter, luminescence | inhibition, % at 2 µM;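 active = inhibition above a set limit, derived from the sample mean plus 3 SD, cut at about 45% in these data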
IEC-6 cytotox: kills IEC-6 intestinal cells in KLF5 counter-screen. IEC-6 cytotoxicity, luminescence viability. inhibition, % at 5 µM. 290,000 tested, 0.78% active;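 also: 0% = plate median of test compound wells and 100% = cytotoxic reference compound wells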
BaF3 tox: parental Ba/F3 viability inhibition as JAK2V617F counter-screen; CellTiter-Glo ATP luminescence; inhibition, % at 5.6 µM; 220,000 tested, 1.1% active;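 active = inhibition above a per-campaign cutoff, the mean inhibition of all tested compounds plus 3 SD, cut at about 27% in these data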;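 also: 0% = DMSO wells and 100% = JAK Inhibitor I control wells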
bCat nuc transl: modulators of beta-catenin nuclear translocation | 190,000 tested, 0.3% active | nuclear translocation activity, % at 5 µM | HeLa beta-catenin nuclear translocation, immunofluorescence imaging;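 active = nuclear translocation activity above 50% at 5 µM, with a well cell count of 50 or more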;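 also: per-cell ratio of nuclear to cytoplasmic median beta-catenin stain intensity; plate controls were DMSO negative control for no effect and GSK-3 inhibitor IX positive control for full effect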
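Test system: human HeLa cells, endogenous beta-catenin. Times: 24 h compound exposure, 37°C. Measured by: beta-catenin immunofluorescence imaging with DAPI.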
Ba/F3 V617F tox: reduce viability of Ba/F3 cells dependent on JAK2V617F | 220,000 tested, 1.1% active | Ba/F3 EpoR-JAK2V617F viability, ATP luminescence | inhibition, % at 5.6 µM;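 active = inhibition above the campaign mean plus 3 SD over all tested compounds, cut at about 24% in these data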;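 also: cytokine-independent growth of Ba/F3 cells driven by EpoR plus mutant JAK2; 0% = DMSO-treated cells and 100% = JAK inhibitor I control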
MT stabilizer: microtubule stabilization, imaging screen | HeLa tubulin immunostaining HCS, 24 h; share of cells brighter than vehicle mean+2SD | % tubulin-high responders, % at 10 µM | 200,000 tested, 0.83% active;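 active = plate Z-score above 3 for both tubulin-high and condensed-nucleus cell shares, with cell loss under 80%, at 10 µM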;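 also: anti alpha tubulin signal scored within the nucleus-defined area of each cell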
IEC-6 tox confirm: IEC-6 cytotoxicity, confirmation assay. inhibition, % at 5 µM. shares compounds with IEC-6 cytotox. IEC-6 rat intestinal epithelial viability, luminescence. 1,900 tested, 63% active;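 also: 0% = vehicle and 100% = reference cytotoxic drug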
An asterisk follows results filed as active; . = no result shown. Most compounds without a hit are left out; they make up all but 2.2% or so of the library. Rule as the data show it, unless noted: active = inhibition above about 22%; inactive = the rest.

SMILES	APP transl inh	IEC-6 cytotox	BaF3 tox	bCat nuc transl	Ba/F3 V617F tox	MT stabilizer	IEC-6 tox confirm
CCOC(=O)N1CCN(C(=O)c2cn(C)c3ccc(S(=O)(=O)N4CCOCC4)cc3c2=O)CC1	.	10	.	.	.	.	.
Cc1ccc2nc(NC(=O)C3CC3C)sc2c1 (stereo not given)	.	6	.	.	.	.	.
CC(C)CCNC(=O)CCc1nnc2n(CCCOC(C)C)c(=O)c3ccccc3n12	.	2	.	.	.	.	.
CC1CCN(Cc2c(C(=O)N/N=C/c3ccccc3O)nnn2-c2nonc2N)CC1	.	47*	.	.	.	.	42*
COc1ccc(NC(=O)/C(Cl)=C(/Cl)S(=O)Cc2ccc(Cl)cc2)cn1 (stereo not given)	96*	42*	86*	4	100*	2	56*
COc1ccc(NC(=S)N(CCc2c(C)[nH]c3ccc(C)cc23)Cc2cccs2)cc1	14	-2	10	0	3	5	.
O=C(Nc1ccc2ccccc2c1)c1cnccn1	-157	1	8	-2	3	1	.
COc1ccc(OC)c(Nc2nc(C)nc3c2oc2ccccc23)c1	.	26*	.	.	.	.	23*
COc1ccc(OC)c(NS(=O)(=O)c2ccc(N3CCCC3=O)cc2)c1	96*	88*	81*	147*	79*	22*	53*
COCCNc1c2c(nc3c(-c4ccccc4)c(C)nn13)CCCC2	11	-2	8	.	1	3	.
Nc1cc([N+](=O)[O-])cc2oc(-c3ccccc3)cc12	.	15	.	.	.	.	.
CCCCCCCn1ccc(=N)cc1	16	23*	77*	0	97*	2	32*
Cc1ccc(-c2ccnc3c(Br)c(C)nn23)cc1	.	28*	.	.	.	.	19
O=C(NCc1ccccc1)c1c(Cl)nc(Cl)c(Cl)c1Cl	.	23*	.	.	.	.	-4
Cc1cccc(Nc2ncnc3ccc(Br)cc23)c1	-12	42*	10	-1	7	3	42*
COc1ccc(NC(=O)Cc2ccc(-c3ccccc3)cc2)cn1	18	40*	14	96*	4	26*	22
CCOc1ccc(S(=O)(=O)n2cc(F)c(=O)[nH]c2=O)cc1[N+](=O)[O-]	.	55*	.	.	.	.	12
C/C(=N\NC(=O)c1cc(C)nc2ccccc12)c1cccs1	.	29*	2	0	0	.	-2
CCOC(=O)N1CCN(C(=O)CSc2ccc3nnc(-c4ccccn4)n3n2)CC1	-8	3	10	-1	2	2	.
COc1cc2ncnc(NCc3ccccc3Cl)c2cc1OC	11	22*	5	2	3	1	36*
NC(=O)c1ccc[n+](CC(=O)c2ccccc2)c1	.	22*	27*	0	60*	.	-2
CCc1ccccc1NC(=O)N1CCc2ccccc21	.	0	-7	0	0	.	.
Cc1nn(-c2ccccc2)c(Cl)c1/C=C1\N=C(c2ccccc2)OC1=O	-16	-3	0	.	-2	2	.
Cc1cc2nnc(SCC(=O)NCc3cccs3)n2c(N)n1	2	-1	2	-1	2	2	.
Cc1ccc2nc(/C(C#N)=C\c3ccc([N+](=O)[O-])o3)[nH]c2c1	6	1	-2	.	9	62	.
SMILES	APP transl inh	IEC-6 cytotox	BaF3 tox	bCat nuc transl	Ba/F3 V617F tox	MT stabilizer	IEC-6 tox confirm
CCOC(=O)c1ccc(NC(=O)CCn2nnc3ccccc32)cc1	2	2	3	-2	1	3	.
COC(=O)c1nn(-c2ccc(OC)cc2)c(=O)cc1O	4	0	7	0	0	2	.
Cc1ccc2[nH]c3c(NCc4ccccc4)ncnc3c2c1	.	30*	.	.	.	.	17
COc1cc(/C=C(/NC(=O)c2ccccc2)C(=O)N2CCOCC2)c([N+](=O)[O-])cc1OC	.	-1	.	.	.	.	.
Cc1c(-c2ccc(Cl)cc2)[n+](=O)c(-c2ccccc2)cn1[O-]	.	-4	-2	1	-3	.	.
CCOC(=O)C1(CCc2ccccc2)CCN(Cc2cc(OC)c(OC)cc2OC)CC1	.	2	.	.	.	.	.
CCCCOc1ccc(Br)cc1/C(C)=N/NC1=NCCN1	96*	83*	75*	52*	80*	8	66*
CC(C)N1CCc2c(sc(NC(=O)c3ccc([N+](=O)[O-])o3)c2C(N)=O)C1	.	99*	.	.	.	.	86*

From PubChem BioAssay
